# From PMC3647260 (Journal of the American Heart Association: Cardiovascular …, 2013)
# Bridge positions count the residues as written; N and C are the ends. Peptide text beside a SMILES is read from it.
# Columns and labels:
# ldlr^−/− mice [1] = format: in vivo, mouse (B6.129S7-Ldlrtm1Her/J, female); conditions: 4 weeks, Western diet, osmotic pump, vs saline
# How it was run: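 Female ldlr−/− mice on a Western diet received peptide by subcutaneous osmotic pump (10 mg in 100 μL water) or saline. After an overnight fast, plasma cholesterol, triglycerides and glucose were measured at 1, 4 and 8 weeks, using a separate group of animals at each time.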
# Solubility = format: physicochemical; conditions: method not given
# NPC1L1 = NPC1L1 protein in whole-cell liver extracts; format: in vivo, mouse (ldlr^−/−); conditions: 8 weeks, osmotic pump, vs saline; ratio to β actin; 4 mice/group; P<0.05
# GAPDH [2] = test: Pull-down assay, control protein, HepG2 extract; format: binding, human (HepG2 cells); conditions: biotinylated peptide, HepG2 whole-cell extract; immunoblot
# How it was run: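 HepG2 cells were serum-starved overnight in DMEM/1% FBS and lysed in binding buffer (10 mmol/L HEPES pH 7.9, 150 mmol/L NaCl, 0.1% NP-40, protease inhibitors). Biotinylated peptide (10 nmol) was incubated with 1.5 mg extract overnight at 4°C. After clearing at 16 000g, it was captured on Neutravidin beads for 4 h. Beads were washed, boiled in SDS buffer and immunoblotted for importins and GAPDH.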
# ChREBP = test: Glucose-induced nuclear translocation of ChREBP in HepG2 cells; format: cell-based, human (HepG2 cells); conditions: 30 μmol/L, 24 hours; 25 mmol/L glucose + 100 nmol/L insulin after starvation; 3 experiments; P<0.05
# How it was run: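 HepG2 cells (kept in DMEM/10% FBS) were starved 24 h in DMEM with 5.5 mmol/L glucose. They were refed 25 mmol/L glucose plus 100 nmol/L insulin, with or without 30 μmol/L test compound, for 24 h. Nuclear and cytosolic extracts were prepared with phosphatase inhibitors and immunoblotted for ChREBP, with lamin loading controls for nuclear fractions.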
# SREBP1 [3] = test: SREBP1 protein in liver extracts of treated mice; format: in vivo, mouse (ldlr^−/−); conditions: Western diet, osmotic pump, vs saline; P<0.05; 8 weeks in Figure 6
# [4] = liver, spleen, pancreas, and lungs, ref not given; cited from earlier work
# HDAC3 = HDAC3 in liver nuclear extracts; format: in vivo, mouse (ldlr^−/−); conditions: 8 weeks, osmotic pump, vs saline; 5 mice/group
# How it was run: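 Liver nuclear extracts came from Western diet-fed ldlr−/− mice after 8 weeks of subcutaneous osmotic pump dosing (10 mg in 100 μL water) or saline; phosphatase inhibitors were added. HDAC3 was immunoblotted and expressed as a ratio to β-actin. Groups were compared by Mann–Whitney test.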
# [5] = system: microbial and autoimmune inflammation; conditions: ref [29]; cited from earlier work
# NFκB RelA (p65) = test: Immunoblot of phosphorylated NFκB RelA in liver extracts of treated mice; format: in vivo, mouse (ldlr^−/−); conditions: 8 weeks, Western diet, osmotic pump, vs saline; relative ratio to total RelA
# [6] = Blood cell counts, blood chemistries and overt signs of toxicity; format: in vivo, mouse (ldlr^−/−)
# How it was run: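 Western diet-fed ldlr−/− mice, treated or saline controls. Complete blood counts were run by a clinical hematology laboratory, and lymphocyte subsets were measured by flow cytometry.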
# SREBP2 [7] = test: SREBP2 nuclear translocation in sterol-depleted HepG2 cells; format: cell-based, human (HepG2 cells); conditions: 2 hours after HPCD
# How it was run: (§1)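 HepG2 cells were sterol-depleted with hydroxypropyl-β-cyclodextrin for 15 min and rinsed. They were then incubated 2 h in DMEM/5% delipidized FBS with 10 μmol/L MG132 and 0, 10 or 30 μmol/L test compound. Nuclear and cytosolic extracts were immunoblotted for SREBPs, normalized to Lamin A/C or B (nuclear) or GAPDH/β-actin (cytosolic). Percent inhibition of nuclear translocation comes from ≥3 independent experiments.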
# NOD mice = conditions: intense, short-term treatment, ref [20]; cited from earlier work
# ldlr^−/− mice [8] = test: Atherosclerotic lesions in the aortic root; format: in vivo, mouse (B6.129S7-Ldlrtm1Her/J, female); conditions: 0.4 mg/mouse i.p. 3 times daily, 4 weeks; n=5/group
# How it was run: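 Female ldlr−/− mice aged 6 weeks were fed a Western diet (21% milk fat, 0.15% cholesterol) and given peptide i.p. (0.4 or 0.7 mg in 200 μL saline every 8 or 12 h), with saline controls. Mice were saline-perfused and hearts OCT-frozen. Every other 10-μm aortic sinus section was taken (15 sections, 300 μm), baked overnight at 55°C and stained with Oil-red-O/hematoxylin. Lesion area, excluding the internal elastic lamina, was averaged per mouse.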
# SREBP2 [9] = test: SREBP2 protein in liver extracts of treated mice; format: in vivo, mouse (ldlr^−/−); conditions: Western diet, osmotic pump, vs saline; P<0.05; 8 weeks in Figure 6
# SREBP1 [10] = test: SREBP1 nuclear translocation in sterol-depleted HepG2 cells; format: cell-based, human (HepG2 cells)
# How it was run: as §1
# [11] = system: SREBP1 and SREBP2 and their target gene transcripts; test: Quantitative PCR of SREBP and target gene transcripts in liver; format: in vivo, mouse (ldlr^−/−); conditions: osmotic pump, vs saline, n=5; for hmgcr (HMG-CoA reductase) mRNA in liver: P<0.005
# How it was run: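 Total liver RNA from Western diet-fed ldlr−/− mice, given peptide or saline by osmotic pump for 4 or 8 weeks, was reverse-transcribed. Transcripts were quantified by real-time PCR with TaqMan probes, using 18S […] as the invariant control.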
# GAPDH [12] = test: Pull-down assay, nonspecific control protein, Jurkat extract; format: binding, human (Jurkat T cells); conditions: biotinylated peptide, Jurkat whole-cell extract; immunoblot
# [13] = ldlr^−/− mice fed a Western diet
structure (smiles),measurement,setting,value
CSCC[C@@H]1NC(=O)[C@H](CC(C)C)NC(=O)[C@H](CCCCN)NC(=O)[C@H](CCC(N)=O)NC(=O)[C@H](CCCNC(=N)N)NC(=O)[C@H](CCCCN)NC(=O)[C@H](CCCNC(=N)N)NC(=O)[C@H](CCC(N)=O)NC(=O)[C@H](C(C)C)NC(=O)[C@@H](NC(=O)[C@@H]2CCCN2C(=O)[C@H](C)NC(=O)[C@H](CC(C)C)NC(=O)[C@H](CC(C)C)NC(=O)[C@H](C)NC(=O)[C@H](CC(C)C)NC(=O)[C@H](CC(C)C)NC(=O)[C@@H](NC(=O)[C@H](C)NC(=O)[C@@H]2CCCN2C(=O)[C@H](CC(C)C)NC(=O)[C@H](CC(C)C)NC(=O)[C@H](C)NC(=O)[C@@H](NC(=O)[C@H](C)NC(=O)[C@H](C)N)C(C)C)C(C)C)CSSC[C@@H](C(=O)O)NC(=O)[C@@H]2CCCN2C1=O [cSN50.1] (H-AAVALLPAVLLALLAPCVQRKRQKLMPC-OH; disulfide 17-28),plasma ALT (alanine transaminase),ldlr^−/− mice [1],significantly reduced
same,plasma AST (aspartate transaminase),ldlr^−/− mice [1],significantly reduced
same,solubility,Solubility,100 mg/mL
same,NPC1L1 protein in liver,NPC1L1,significant NTM‐induced reduction
same,interaction with GAPDH,GAPDH [2],"not with the control protein, GAPDH"
same,attenuation of nuclear accumulation of ChREBP,ChREBP,≈ 50%
same,nuclear SREBP1 protein in liver,SREBP1 [3],reduced
same,precursor SREBP1 protein in liver,SREBP1 [3],reduced
same,delivery to blood cells and organs,[4],easily delivered
same,HDAC3 nuclear content in liver,HDAC3,not significantly changed
same,biomarkers (liver transaminases) in other models of liver inflammation,[5],significantly reduced
same,phosphorylated NFκB RelA (p65) in cytosolic and nuclear fractions of liver cells,NFκB RelA (p65),significantly reduced
same,blood cell populations and blood chemistries,"[6]; 8 weeks of treatment, other than changes shown, vs control animals",did not reveal any significant changes
same,blood chemistries,[6]; [13],normal blood chemistries
same,"red blood cells, white blood cells, major lymphocyte subsets, blood platelets",[6]; [13],no changes
same,other side effects,"[6]; subcutaneous osmotic pumps, 8 weeks",no other side effects were observed
same,nSREBP2 in cytosolic fraction,"SREBP2 [7]; 30 μmol/L, 3 experiments",not significantly increased
same,precursor pSREBP2 in cytosolic fraction,"SREBP2 [7]; 30 μmol/L, 3 experiments",remained unchanged
same,"processing of SREBP precursors to nuclear (mature) forms, SREBP2",SREBP2 [7]; cytosolic fraction,unaffected
same,"suppression of diabetes, duration",NOD mice,1 year
same,"protection from atherosclerosis, lower dose",ldlr^−/− mice [8],not protected
same,nuclear SREBP2 protein in liver,SREBP2 [9],reduced
same,precursor SREBP2 protein in liver,SREBP2 [9],reduced
same,precursor pSREBP1 in cytosolic fraction,"SREBP1 [10]; 30 μmol/L, 2 hours after HPCD, 4 experiments",remained unchanged
same,nSREBP1 in cytosolic fraction,"SREBP1 [10]; 30 μmol/L, 2 hours after HPCD, 4 experiments, P<0.05",significantly more
same,"processing of SREBP precursors to nuclear (mature) forms, SREBP1","SREBP1 [10]; 2 hours after HPCD, cytosolic fraction",unaffected
same,further reduction of nuclear nSREBP1 at 30 μmol/L,"SREBP1 [10]; gradual sterol depletion, 24 hours, 30 vs 10 μmol/L",did not further reduce nSREBP1 in the nucleus by a significant amount
same,completeness of SREBP nuclear transport inhibition,"SREBP1 [10]; rapid and gradual sterol depletion protocols, HepG2",did not completely reduce nuclear transport of SREBPs
same,concentration dependence of nSREBP1 nuclear reduction,"SREBP1 [10]; rapid depletion with HPCD, 2 hours, 0, 10 or 30 μmol/L",concentration dependent
same,abcg5 transcripts in liver,[11]; 4 and 8 weeks,not reduced
same,abcg8 transcripts in liver,[11]; 4 and 8 weeks,not reduced
same,hmgcr (HMG-CoA reductase) mRNA in liver,[11]; 4 weeks,significantly decreased expression
same,srebf1 (SREBP1) transcripts in liver,"[11]; 4 weeks, P<0.05",reduced
same,hmgcr (HMG-CoA reductase) mRNA in liver,[11]; 8 weeks,significantly decreased expression
same,acly (ATP citrate lyase) transcripts in liver,"[11]; 8 weeks, P<0.05",significantly reduced
same,fasn1 (fatty acid synthase-1) transcripts in liver,"[11]; 8 weeks, P<0.05",significantly reduced
same,srebf1 (SREBP1) transcripts in liver,"[11]; 8 weeks, P<0.05",reduced
same,srebf2 (SREBP2) transcripts in liver,"[11]; 8 weeks, P<0.05",reduced
same,interaction with GAPDH,GAPDH [12],not with the nonspecific cytoplasmic control protein GAPDH
